Active and inactive are the calls of the source. No cut-off for these calls is given here.
What was measured:
MCF7 [1] = assay: Growth inhibition of Pgp deficient MCF7 cells expressing MRP1; assay type: functional, cell-based; settings: Homo sapiens
Outline: (§1)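 NCI/ADR (Pgp-overexpressing) or MCF-7/VP (MRP1-expressing, Pgp-negative) cells were seeded at about 15% confluency and allowed to attach for 24 h. They were then exposed for 48 h to varying compound concentrations, limited by solubility, without added vinca drug. Survival was read by sulforhodamine B binding against ethanol solvent controls. Each value is the mean of three equally treated wells.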

[2] = Growth inhibition of NCI/ADR cells expressing Pgp/MRP1; assay type: functional, cell-based; settings: Homo sapiens, NCI/ADR-RES; outline: as §1
[3] = Growth inhibition of Pgp deficient MCF7/VP cells expressing MRP1; assay type: functional, cell-based; settings: Homo sapiens; outline: as §1
[4] = Cytotoxicity against human T24 cells after 48 hrs by SRB binding assay; assay type: cell-based; settings: T-24, 48 h
MCF7 [5] = assay: Cytotoxicity against human MCF7 cells after 48 hrs by SRB binding assay; assay type: functional, cell-based; settings: MCF7, 48 h
Outline: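 Drug-sensitive MCF-7 cells seeded at ~15% confluency and allowed 24 h recovery. Exposed 48 h to graded concentrations. Survival measured by SRB binding as % decrease versus ethanol-vehicle controls, mean of triplicate wells.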

[6] = Cytotoxicity against Pgp overexpressing human NCI/ADR cells after 48 hrs by SRB binding assay; assay type: functional, cell-based; settings: NCI/ADR-RES
Outline: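 NCI/ADR (Pgp-overexpressing) cells seeded at ~15% confluency and allowed 24 h to attach. Exposed 48 h to graded concentrations, as solubility allowed, without vinblastine. Survival measured by sulforhodamine B binding as % decrease in SRB binding versus ethanol-vehicle controls, mean of three wells per condition.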

[7] = Cytotoxicity against MRP1 overexpressing human MCF7/VP cells after 48 hrs by SRB binding assay; assay type: functional, cell-based
Outline: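 MCF-7/VP (MRP1-expressing, Pgp-negative) cells seeded at ~15% confluency and allowed 24 h to attach. Exposed 48 h to graded concentrations without vincristine. Survival measured by SRB binding versus ethanol controls.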

HL-60 [8] = assay: Cell cycle arrest in HL60 cells assessed as accumulation in G0/G1 phase at 80 nM; assay type: functional, Homo sapiens
Outline: (§2)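 HL-60 cells exposed 24 or 48 h to drug or ethanol vehicle. Nuclei prepared by detergent-trypsin method: citrate/sucrose/DMSO buffer, trypsin, then trypsin inhibitor plus RNase A, then propidium iodide with spermine, 30 min at 4 °C. Filtered, resuspended, DNA content measured by flow cytometry. Percentages given for G0/G1, S and G2/M. Mean ± SEM.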

HL-60 [9] = assay: Cell cycle arrest in HL60 cells assessed as accumulation in S phase at 80 nM; assay type: functional, Homo sapiens; outline: as §2
HL-60 [10] = assay: Cell cycle arrest in HL60 cells assessed as accumulation in […] phase at 80 nM; assay type: functional, Homo sapiens; outline: as §2
A10 = assay: Induction of microtubule loss in rat A10 cells at 5 uM after 24 hrs; assay type: functional, cell-based

| IC50 (MCF7 [1]) | SMILES | IC50 [2] | IC50 [3] | IC50 [4] | IC50 (MCF7 [5]) | IC50 [6] | IC50 [7] | Activity (HL-60 [8]) | Activity (HL-60 [9]) | Activity (HL-60 [10]) | Activity (A10) |
| --- | --- | --- | --- | --- | --- | --- | --- | --- | --- | --- | --- |
| 0.0006 µM | CC[C@]1(O)C[C@H]2CN(CCc3c([nH]c4ccccc34)[C@@](C(=O)OC)(c3cc4c(cc3OC)N(C=O)[C@H]3[C@@](O)(C(=O)OC)[C@H](OC(C)=O)[C@]5(CC)C=CCN6CC[C@]43[C@@H]65)C2)C1 [VINCRISTINE] | 0.1 µM | 0.0093 µM | – | – | – | – | – | – | – | – |
| – | COc1cccc(CCc2cn(Cc3ccccc3)c3nc(N)nc(C)c23)c1 | – | – | 25 µM | 8 µM | 5.7 µM | 22 µM | – | – | – | – |
| 0.0028 µM | CC[C@]1(O)C[C@@H]2CN(CCc3c([nH]c4ccccc34)[C@@](C(=O)OC)(c3cc4c(cc3OC)N(C)[C@H]3[C@@](O)(C(=O)OC)[C@H](OC(C)=O)[C@]5(CC)C=CCN6CC[C@]43[C@@H]65)C2)C1 [VINBLASTINE] | > 0.375 µM | 0.003 µM | – | – | – | – | 83.3% | 6.6% | 10.1% | Active |
| – | Cc1nc(N)nc2c1c(CCc1ccccc1)cn2Cc1ccccc1 | – | – | 12.7 µM | 10.7 µM | 18.2 µM | 18.3 µM | – | – | – | – |
